We go through ten compounds from ChEMBL document CHEMBL1137668, “Activities of several classes of acyclic nucleoside phosphonates against camelpox virus replication in different cell culture models” (Antimicrob Agents Chemother, 2007).

The nature of data set [1]: Selectivity index, ratio of CC50 for HEL299 cells to EC50 for Camelpox virus CML14 infected in HEL299 cells. The data set is classed as toxicity, cell-based, HEL 299. The following applies: human, HEL299 cells; read-out: Ratio CC50/IC50.
Data set [2] has as its system Camelpox virus. Kind of data set: Antiviral activity against Camelpox virus CML14 infected in HEL299 cells assessed as inhibition of virus-induced cytopathic effect after 6 days by Giemsa staining. It counts as functional, organism-based. The following applies: CML14, HEL 299, 144 h. A general note: Cytopathic effects are the visible damage that an infection or toxin causes in cultured cells.

A short description of data set [3]: Selectivity index, ratio of CC50 for human PHK to EC50 for Camelpox virus CML1 infected in human PHK.
A short description of data set [4]: Selectivity index, ratio of CC50 for human PHK to EC50 for Camelpox virus CML14 infected in human PHK.
In data set [5] the test system is Camelpox virus. Kind of data set: Antiviral activity against Camelpox virus CML1 infected in differentiated human PHK raft culture assessed as reduction in viral titer determined in HEL299 cells treated after 7 days postinfection by virus yield reduction assay. The data set is classed as functional. The following applies: CML1, HEL 299, 168 h.
The nature of data set [6]: Cytotoxicity against human PHK after 4 days by Z1 Coulter counting analysis. The following applies: PHK cells. The essentials: (§1)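 Cell growth inhibition: HEL cells were seeded at 3.5 × 10³ per well and PHKs at 5 × 10³ per well. Serial dilutions were added in duplicate after 1 day (HEL) or 3 days (PHK). After 4 days with compound, cells were trypsinized and counted with a Coulter counter (8 μm lower limit). CC50 is the concentration reducing growth by 50%, mean ± SD of at least two experiments.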

In data set [7] the test system is Camelpox virus. Kind of data set: Antiviral activity against Camelpox virus CML14 infected in HEL299 cells assessed as reduction in viral titer after 6 days postinfection by virus yield reduction assay. It counts as functional. The following applies: for Activity: HEL 299; for EC99: CML14, HEL 299, 144 h.
The subject of data set [8] is Camelpox virus. Kind of data set: Antiviral activity against Camelpox virus CML1 infected in human PHK assessed as inhibition of virus-induced cytopathic effect after 6 days by Giemsa staining. The data set is classed as functional, organism-based. The following applies: CML1, 144 h.
The subject of data set [9] is Camelpox virus. Kind of data set: Antiviral activity against Camelpox virus CML1 infected in HEL299 cells assessed as inhibition of virus-induced cytopathic effect after 6 days by Giemsa staining. It counts as functional, organism-based. The following applies: CML1, HEL 299, 144 h.
Data set [10] is described as follows: Cytotoxicity against HEL299 cells after 4 days by Z1 Coulter counting analysis. It counts as cell-based, HEL 299. Conditions: human, HEL299 cells. The essentials:
as §1

Data set [11] concerns Camelpox virus. Kind of data set: Antiviral activity against Camelpox virus CML1 infected in HEL299 cells assessed as reduction in viral titer after 6 days postinfection by virus yield reduction assay. The data set is classed as functional. The following applies: for EC99: CML1, HEL 299, 144 h; for Activity: HEL 299.
The subject of data set [12] is Camelpox virus. Kind of data set: Antiviral activity against Camelpox virus CML1 infected in human PHK assessed as reduction in viral titer after 6 days postinfection by virus yield reduction assay. It counts as functional. The following applies: for EC99: CML1, 144 h.
The nature of data set [13]: Selectivity index, ratio of CC50 for HEL299 cells to EC50 for Camelpox virus CML1 infected in HEL299 cells. The following applies: human, HEL299 cells; read-out: Ratio CC50/IC50. It counts as toxicity, cell-based, HEL 299.
Data set [14] deals with Camelpox virus. Kind of data set: Antiviral activity against Camelpox virus CML14 infected in human PHK assessed as reduction in viral titer after 6 days postinfection by virus yield reduction assay. Conditions: for EC99: CML14, 144 h. It counts as functional.
Data set [15] has as its system Camelpox virus. Kind of data set: Antiviral activity against Camelpox virus CML1-induced cytopathic effect in human PHK raft culture assessed as full protection of differentiated epithelium at 65 uM treated after 7 days postinfection. The data set is classed as functional, organism-based.
The subject of data set [16] is Camelpox virus. Kind of data set: Antiviral activity against Camelpox virus CML14 infected in human PHK assessed as inhibition of virus-induced cytopathic effect after 6 days by Giemsa staining. The data set is classed as functional, organism-based. Conditions: CML14, 144 h.
Data set [17] relates to Camelpox virus. Kind of data set: Antiviral activity against Camelpox virus CML1-induced cytopathic effect in human PHK raft culture assessed as full protection of differentiated epithelium at 164uM treated after 7 days postinfection. The data set is classed as functional, organism-based.

pEC50: −log10 of the molar value. Calls of active or inactive are those of the source. The rule behind the calls is not given here. A value given as a limit tells only on which side of the number the result lay.

As a reminder, the pEC50 is the negative decadic logarithm of the EC50, by convention in mol/L. As usually defined, the EC99 is the point of the concentration-response curve where the effect stands at 99%. Broadly, the CC50 is the concentration at which the toxic effect on the cells reaches its halfway point. The low end stands for harm at low concentration, the high end for better tolerance by the cells. Consider `Nc1ccn(C[C@@H](CO)OCP(=O)(O)O)c(=O)n1.O.O` [CIDOFOVIR], for which the selectivity ratio in data set [1] was 29; in data set [13] it was 23. For the same compound, the pEC50 was 5.18 in [2], 5.28 in data set [8], 5.09 in data set [9] and 5.06 in data set [16]. In addition, the “Ratio CC50/IC50” value in data set [3] and in [4] was 1 throughout. Also, the EC99 in data set [5] was 6 µM; in data set [11], 58 µM; in data set [12], 16 µM. Further, the CC50 at 96 h was 7 µM in data set [6] and 192 µM in data set [10]. In addition, the Activity entry in [7], in data set [11], in data set [12] and in data set [14] was “Dose-dependent effect” each time. For the same compound, the outcome in [15] was Active.

On to `Nc1ncnc2c1ncn2C[C@@H](CO)OCP(=O)(O)O`, for which the results for the selectivity ratio in data set [1] and in data set [13] were 60 and 66, respectively. Besides, the pEC50 is 6.30 in [2], 6.00 in [8], 6.30 in data set [9] and 5.85 in [16]. The “Ratio CC50/IC50” value in [3] and in data set [4] was 1 each time. Also, the CC50 at 96 h in data set [6] came to 1 µM; in [10], 32 µM. Besides, the EC99 in data set [7] was 1 µM; in [14], 2 µM. For the same compound, the Activity result in data set [7], in [11], in [12] and in data set [14] was “Dose-dependent effect” in each case.

Turning to `Nc1ccn(C[C@H]2COP(=O)(O)CO2)c(=O)n1` [CYCLIC CIDOFOVIR], the selectivity ratio in [1] was found to be 38; in [13] it was 55. Further, the pEC50 is 5.06 in data set [2], 5.14 in data set [8], 5.21 in data set [9] and 5.04 in data set [16]. Besides, the “Ratio CC50/IC50” value in [3] and in [4] was 2 throughout. For the same compound, in data set [17], the result was Active. Further, the EC99 in [5] turned out to be 38 µM; in data set [11], 64 µM; in [12] it was 59 µM. In addition, the CC50 at 96 h in data set [6] stood at 17 µM; in data set [10], 335 µM. Moreover, the Activity result in data set [7], in data set [11], in [12] and in data set [14] was “Dose-dependent effect” throughout.

In the case of `CC(C)(C)C(=O)OCOP(=O)(COC(CO)Cn1cnc(N)nc1=O)OCOC(=O)C(C)(C)C` (centres undefined), the selectivity ratio in [1] and in data set [13] was 250 in each case. The pEC50 in [2] was 7.70; in data set [8] it was 6.22; in data set [9], 7.70; in data set [16], 6.52. Moreover, the “Ratio CC50/IC50” value in [3] is given as 2; in [4], 4. Moreover, the CC50 at 96 h in data set [6] stood at 1 µM; in [10] it was 5 µM. Also, the Activity entry in data set [11] is “Dose-dependent effect”.

Turning to `Nc1nc(NCS(=O)(=O)O)c2ncn(CCOCP(=O)(O)O)c2n1`, the selectivity ratio in data set [1] and in [13] was 1 in each case. For the same compound, the pEC50 was 5.72 in [2], 5.43 in [8], 5.72 in data set [9] and 5.31 in data set [16]. Besides, the “Ratio CC50/IC50” value in [3] and in [4] was 0.03 in each case. Further, the CC50 at 96 h in data set [6] came to 0.1 µM; in [10], 2 µM.

As for `Nc1ncnc2c1ncn2C[C@H]1COP(=O)(O)CO1`, the selectivity ratio is 441 in data set [1] and 393 in [13]. The pEC50 in data set [2] was 7.00; in [8], 5.80; in data set [9], 6.70; in data set [16], 5.51. The “Ratio CC50/IC50” value in [3] turned out to be 2; in data set [4], 1. Moreover, the CC50 at 96 h is 3 µM in [6] and 63 µM in [10]. Also, the EC99 was 2 µM in [7], 3 µM in [11] and 6 µM in data set [14]. The Activity result in data set [7], in data set [11], in data set [12] and in data set [14] was “Dose-dependent effect” each time.

For `Nc1nc(NC(CO)C(=O)O)c2ncn(CCOCP(=O)(O)O)c2n1` (racemic), the selectivity ratio in data set [1] and in data set [13] was 0.1 each time. Moreover, the pEC50 in data set [2] is 4.25; in data set [8] it was 4.09; in data set [9], 4.26; in [16], 4.03. Further, the “Ratio CC50/IC50” value in data set [3] and in data set [4] was 0.03 in each case. In addition, the CC50 at 96 h in data set [6] was 2 µM; in [10], 3 µM.

On to `Nc1nc(NCCCC(=O)O)c2ncn(CCOCP(=O)(O)O)c2n1`, for which the selectivity ratio in data set [1] and in data set [13] was < 2 each time. Besides, the pEC50 in data set [2], in data set [8], in data set [9] and in data set [16] was < 3.87 throughout. Further, the “Ratio CC50/IC50” value in data set [3] and in data set [4] was 1 each time. In addition, the results for the CC50 at 96 h in [6] and in data set [10] were > 134 µM and 282 µM, respectively.

Consider `Nc1nc2c(ncn2CCOCP(=O)(O)O)c(=O)[nH]1` [GS-438], for which the values for the selectivity ratio in data set [1] and in [13] were 0.2 and 0.3, respectively. For the same compound, the pEC50 in [2] is 5.26; in data set [8] it was 5.54; in data set [9], 5.48; in [16] it was 5.36. Moreover, the “Ratio CC50/IC50” value in data set [3] and in data set [4] was 0.1 each time. The results for the CC50 at 96 h in data set [6] and in [10] were 0.3 µM and 1 µM, respectively.

Regarding `C[C@H](COC1=CC(N)N(O)C(N)=N1)OCP(=O)(O)O` (some centres undefined), the selectivity ratio in data set [1] came to 82; in data set [13], 99. In addition, the pEC50 was 5.70 in data set [2], 5.41 in data set [8], 5.80 in [9] and 5.34 in data set [16]. The “Ratio CC50/IC50” value in data set [3] and in data set [4] was 1 each time. Moreover, the EC99 came out at 5 µM in data set [5]; 9.5 µM in [7]; 9.5 µM in [11]; 9.5 µM in data set [12]; 9.5 µM in data set [14]. Further, the 50% cytotoxic concentration (CC50) at 96 h came out at 5 µM in data set [6] and 162 µM in data set [10]. In addition, the Activity result in data set [7], in data set [11], in data set [12] and in data set [14] was “Dose-dependent effect” in each case.
